Results published in ChEMBL document CHEMBL5154910, “Preventing Influenza A Virus Infection by Mixed Inhibition of Neuraminidase and Hemagglutinin by Divalent Inhibitors” (J Med Chem, 2022).
Activity calls are given as the source filed them. The calls are words filed in the database; no cut-off is given here.

How the values were obtained:
Influenza A virus [1] = test: Inhibition of Influenza virus A/Netherlands/602/2009 hemagglutinin assessed as reduction of virus-LAMP1 binding in presence of oseltamivir carboxylate by biolayer interferometry
Method in brief: (§1)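 Biolayer interferometry was run at 30 °C in PBS with Ca/Mg, shaking at 1000 rpm. Streptavidin sensors were loaded to saturation with biotinylated LAMP1 carrying increased α2,6-linked sialic acids, then dipped into Neth09H1N1 virus mixed with variable compound concentrations. […] Controls had no compound, or OC only.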

Influenza A virus [2] = test: Antiviral activity against Influenza virus A/Netherlands/602/2009 assessed as inhibition of virus-LAMP1 binding at 10 uM by biolayer interferometry streptavidin sensor based assay; assay type: functional, organism-based; method in brief: as §1
MDCK-II = test: Cytotoxicity against dog MDCK-II cells at 5 uM; assay type: toxicity, cell-based, Canis lupus familiaris
Method in brief: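 MDCK-II monolayers were exposed to compound at the highest tested concentration of 5 μM in Opti-MEM at 37 °C, 5% CO2, for 4 days. Cytotoxicity was judged by microscopic inspection.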

[3] = Inhibition of Influenza A virus (A/Anascrecca/Spain/1460/2008(H7N9)) recombinant Neuraminidase using MUNANA as substrate incubated for 60 mins by fluorescence based assay
Method in brief: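 Recombinant soluble tetrameric NA (N9 from A/Anascrecca/Spain/1460/2008 or N1 from A/Wisconsin/09/2013) was made in HEK293T cells and purified on Strep-Tactin. Compounds were serially diluted 1:2 in 50 mM Tris-HCl, 4 mM CaCl2, pH 6.0, with a fixed non-saturating amount of NA. MUNANA was added to 100 μM final, 37 °C for 60 min, then stopped with glycine/ethanol at pH 10.7. Fluorescence read at ex 340/em 490 nm; […].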

[4] = Inhibition of Influenza virus A/Netherlands/602/2009 Neuraminidase using MUNANA as substrate incubated for 60 mins by fluorescence based whole virus assay
Method in brief: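 Whole Neth09H1N1 virus served as the NA source in place of recombinant protein. Compounds were serially diluted 1:2 in 50 mM Tris-HCl, 4 mM CaCl2, pH 6.0, with a fixed non-saturating amount of virus. MUNANA was added to 100 μM final, 37 °C for 60 min, then stopped with 0.1 M glycine, 25% ethanol, pH 10.7. Fluorescence read at ex 340/em 490 nm; IC50 determined.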

SMILES | inhibition (Influenza A virus [1]) | inhibition (Influenza A virus [2]) | Activity (MDCK-II) | IC50 [3] [µM] | IC50 [4] [µM]
CC[C@@H](CCCCc1cn([C@H]2[C@H](O)[C@@H](O)[C@H](n3cc(-c4ccc(-c5cn([C@H]6[C@H](O)[C@@H](O)[C@H](n7cc(-c8ccc(-c9cn([C@@H]%10O[C@H](CO)[C@@H](n%11cc(CCCC[C@H](CC)O[C@@H]%12OC(C(=O)O)=C[C@H](O)[C@H]%12NC(C)=O)nn%11)[C@H](O)[C@H]%10O)nn9)cc8)nn7)O[C@@H]6CO)nn5)cc4)nn3)O[C@@H]2CO)nn1)O[C@@H]1OC(C(=O)O)=C[C@H](O)[C@H]1NC(C)=O | Active | Active | Non-Toxic | – | –
C#CCCCC[C@@H](CC)O[C@@H]1OC(C(=O)O)=C[C@H](O)[C@H]1NC(C)=O | – | – | – | 28.2 | –
CCC(CC)O[C@@H]1C=C(C(=O)O)C[C@H](N)[C@H]1NC(C)=O [OSELTAMIVIR CARBOXYLATE] | – | – | Non-Toxic | – | –
CC[C@@H](CCCCc1cn([C@H]2[C@H](O)[C@@H](O)[C@H](n3cc(-c4ccc(-c5cn([C@@H]6O[C@H](CO)[C@@H](n7cc(CCCC[C@H](CC)O[C@@H]8OC(C(=O)O)=C[C@H](O)[C@H]8NC(C)=O)nn7)[C@H](O)[C@H]6O)nn5)cc4)nn3)O[C@@H]2CO)nn1)O[C@@H]1OC(C(=O)O)=C[C@H](O)[C@H]1NC(C)=O | – | Active | Non-Toxic | 3.3 | 0.08
C#CCCC[C@H](CC)O[C@@H]1CC(C(=O)O)=C[C@H](O)[C@H]1NC(C)=O | – | Active | Non-Toxic | 2.9 | –
CC[C@@H](CCCCc1cn([C@H]2[C@H](OC(C)=O)[C@@H](OC(C)=O)[C@H](n3cc(CCCC[C@H](CC)O[C@@H]4OC(C(=O)O)=C[C@H](O)[C@H]4NC(C)=O)nn3)O[C@@H]2COC(C)=O)nn1)O[C@@H]1OC(C(=O)O)=C[C@H](O)[C@H]1NC(C)=O | – | – | Non-Toxic | – | –
CC[C@@H](CCCCc1cn([C@H]2[C@H](O)[C@@H](O)[C@H](n3cc(-c4ccc(-c5cn([C@@H]6O[C@H](CO)[C@@H](n7cc(-c8cc(O)c(-c9cn([C@@H]%10O[C@H](CO)[C@@H](n%11cc(-c%12ccc(-c%13cn([C@@H]%14O[C@H](CO)[C@@H](n%15cc(CCCC[C@H](CC)O[C@@H]%16OC(C(=O)O)=C[C@H](O)[C@H]%16NC(C)=O)nn%15)[C@H](O)[C@H]%14O)nn%13)cc%12)nn%11)[C@H](O)[C@H]%10O)nn9)cc8O)nn7)[C@H](O)[C@H]6O)nn5)cc4)nn3)O[C@@H]2CO)nn1)O[C@@H]1OC(C(=O)O)=C[C@H](N)[C@H]1NC(C)=O | – | Active | Non-Toxic | – | –
CCC(CC)O[C@@H]1OC(C(=O)O)=C[C@H](O)[C@H]1NC(C)=O | – | – | – | 0.47 | –
CC[C@@H](CCCCc1cn([C@H]2[C@H](OC(C)=O)[C@@H](OC(C)=O)[C@H](n3cc(CCCC[C@H](CC)O[C@@H]4OC(C(=O)O)=C[C@H](O)[C@H]4NC(C)=O)nn3)O[C@@H]2CO)nn1)O[C@@H]1OC(C(=O)O)=C[C@H](O)[C@H]1NC(C)=O | – | – | Non-Toxic | 5.2 | 1.5
